Experimental data pooled from the literature.
Each line is one published result; the experiments were not run side by side.
Target: Casein kinase II subunit alpha (CSNK2A1, Homo sapiens, UniProt P68400)

| Compound | test | conditions | remaining binding [%] |
| --- | --- | --- | --- |
| N[C@H]1CCN(c2nccc(-c3cnn4ncccc34)n2)C1 | binding | 1 µM | 89 |
| O=C(NCC1CCOCC1)c1n[nH]cc1NC(=O)c1c(F)cccc1F | binding, competition with immobilised ligand | 1 µM | 59 |
| CC1CCCN1c1nccc(-c2cnn3ncccc23)n1 (stereo not drawn) | binding | 1 µM | 90 |
| C=CC(=O)N1CCC(C(=O)NCC(=O)N2CCN(c3nc(-c4cnc(N)nc4C(F)F)nc(N4CCOCC4)n3)CC2)CC1 | binding, competition with immobilised ligand | 1 µM | 75 |
| O=C(c1ccc(Nc2ncc(Cl)c(-c3ccc(Cl)s3)n2)cc1)N1CCC(N2CCCC2)CC1 | binding, competition with immobilised ligand | 1 µM | 0.9 |
| COc1cnc(Nc2cccc(S(N)(=O)=O)c2)nc1N1CCN(c2ccccc2)CC1 | binding, competition with immobilised ligand | 1 µM | 71 |
| O=C(NCCCN1CCOCC1)c1ccc(Nc2nccc(-c3cc4ccccc4s3)n2)cc1 | binding, competition with immobilised ligand | 1 µM | 37 |
| Cc1cnn2ncc(-c3ccnc(N(C)C)n3)c2c1 | binding | 1 µM | 86 |
| CC(=O)N1CCC(c2ccc(C(=O)NC(=N)N)cc2C(F)(F)F)CC1 | cell-free assay, competition with immobilised ligand | 1 µM | 95 |
| Nc1ncc2c(n1)-c1c([nH]c3ccc(C#CC4CC4)cc13)CCCC2 | binding, competition with immobilised ligand | 1 µM | 79 |
| CN(C(=O)c1ccccc1)c1cc(N(C)c2ccc3c(c2)CCc2ccc(C(=O)NCCN4CCOCC4)cc2C3=O)ccc1F | cell-free assay, competition with immobilised ligand | 1 µM | 100 |
| O=C(NCCCN1CCOCC1)c1ccc(Nc2ncc(Cl)c(-c3ccc(Cl)s3)n2)cc1 | binding, competition with immobilised ligand | 1 µM | 4 |
| Cn1nc(C(F)(F)F)cc1-c1cnc(N2CCc3cc(S(=O)(=O)Nc4c(F)cc(Cl)cc4F)cc(N4CCCC4=O)c32)nc1 | cell-free assay, competition with immobilised ligand | 1 µM | 65 |
| COc1ccnn2ncc(-c3ccnc(N(C)C)n3)c12 | binding | 1 µM | 74 |
| COc1ncc2cc3ccccc3nc2c1C#N | cell-free assay, competition with immobilised ligand | 5 µM | 92 |
| COc1cc(-c2cn(C3CCc4c(F)cccc4N(CC(F)(F)F)C3=O)nn2)ccc1-n1cnc(C)c1 (stereo not drawn) | cell-free assay, competition with immobilised ligand | 1 µM | 100 |
| c1cnn2ncc(-c3ccnc(N4CCC45COC5)n3)c2c1 | binding | 1 µM | 40 |
| CC(=O)c1c(NS(C)(=O)=O)c2cc(-c3ccc(Cl)cc3)c(-c3ccc(Cl)cc3Cl)nc2n(C)c1=O | cell-free assay, competition with immobilised ligand | 1 µM | 92 |
| CN(CCCC(F)(F)F)c1nccc(-c2cnn3ncccc23)n1 | binding | 1 µM | 66 |
| O=S(=O)(NC1CCC(c2cc(F)ccc2F)(S(=O)(=O)c2ccc(Cl)cc2)CC1)C(F)(F)F (stereo not drawn) | cell-free assay, competition with immobilised ligand | 1 µM | 85 |
| COc1cnc(Nc2cccc(S(N)(=O)=O)c2)nc1N1CCN(c2ccccc2)C(=O)C1 | binding, competition with immobilised ligand | 1 µM | 68 |
